In ChEMBL document CHEMBL4000155, “Synthesis and Antileukemic Activities of Piperlongumine and HDAC Inhibitor Hybrids against Acute Myeloid Leukemia Cells” (J Med Chem, 2016):
Active and inactive are the calls of the source. The calls are words filed in the database; no cut-off is given here.

Experiments:
[1] = system: CMK; assay: Antiproliferative activity against Ara-C resistant human CMK cells after 72 hrs by MTT assay; type: functional, cell-based
[2] = system: MOLM-13; assay: Induction of apoptosis in human MOLM13 cells harboring wild type p53/FLT3-ITD mutant at 2 uM after 24 hrs in presence of SAHA by annexin V-FITC/PI staining based flow cytometry; type: functional
In short: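 Cells treated 24 h, single agents or SAHA+PL at 1:1 (each drug at the stated concentration). Annexin V-FITC/PI kit staining, then flow cytometry, reported as % Annexin V+ cells. Three independent experiments in triplicate, with data from one representative experiment. DMSO <0.1% vehicle control.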

[3] = species: Homo sapiens; details: at 1 µM
[4] = system: U-937; assay: Induction of DNA damage in p53 null human U937 cells assessed as decrease in CHK1 expression level by measuring ratio of CHK1 to beta-actin level at 2 uM after 24 hrs by Western blot analysis relative to control; type: functional
In short: (§1)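 U937 cells treated 24 h, alone or PL+SAHA. Whole-cell lysates (protease/phosphatase inhibitors) immunoblotted for γH2AX, CHK1, RAD51, Bim and XIAP. Band densitometry normalised to β-actin, then expressed as fold change relative to the untreated control.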

[5] = system: U-937; assay: Induction of apoptosis in p53 null human U937 cells assessed as increase in Bim EL expression level by measuring ratio of Bim EL to beta-actin level at 2 uM after 24 hrs by Western blot analysis relative to control; type: functional; in short: as §1
[6] = Antiproliferative activity against human CMS cells after 72 hrs by MTT assay; type: functional, cell-based
In short: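 AML cell lines grown in RPMI 1640 with 10% FBS (20% for MOLM-13), 2 mM L-glutamine and penicillin/streptomycin at 37 °C, 5% CO2. Ara-C-resistant HL-60 and CMK sublines came from stepwise cytarabine selection and were kept in 600 nM or 300 nM cytarabine respectively. Cells were treated 72 h. MTT 0.05 mg/mL, 3 h at 37 °C, DMSO solubilization, absorbance at 570 nm. IC50 given ± SEM.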

[7] = system: U-937; assay: Induction of apoptosis in p53 null human U937 cells assessed as decrease in XIAP expression level by measuring ratio of XIAP to beta-actin level at 2 uM after 24 hrs by Western blot analysis relative to control; type: functional; in short: as §1
[8] = system: HL-60; assay: Antiproliferative activity against human HL60 cells after 72 hrs by MTT assay; type: functional, cell-based; details: HL-60, 72 h
[9] = system: U-937; assay: Antiproliferative activity against p53 null human U937 cells after 72 hrs by MTT assay; type: functional, cell-based; details: U-937, 72 h
[10] = system: MCF-10A; assay: Cytotoxicity against human MCF10A cells assessed as decrease in cell viability at 0.5 to 5 uM after 24 hrs by MTT assay; type: cell-based
In short: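 MCF-10A (DMEM/F12, 5% horse serum, hydrocortisone, cholera toxin, insulin, EGF) and U937 (RPMI 1640, 10% FBS) were exposed to 0.5–5 μM, alone or PL+SAHA 1:1, for 24 h. MTT 0.05 mg/mL, 3 h at 37 °C, DMSO solubilization, A570. Viability given as mean ± SD of four to six independent experiments. DMSO <0.1% vehicle control.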

[11] = system: OCI-AML-3; assay: Antiproliferative activity against human OCI-AML3 cells after 72 hrs by MTT assay; type: functional, cell-based; details: OCI-AML-3, 72 h
[12] = system: MV4-11; assay: Antiproliferative activity against human MV4-11 cells after 72 hrs by MTT assay; type: functional, cell-based; details: MV4-11, 72 h
[13] = system: MOLM-13; assay: Antiproliferative activity against human MOLM13 cells harboring wild type p53/FLT3-ITD mutant after 72 hrs by MTT assay; type: functional, cell-based; details: MOLM-13, 72 h
[14] = system: CMK; assay: Antiproliferative activity against human CMK cells after 72 hrs by MTT assay; type: functional, cell-based
[15] = system: U-937; assay: Induction of DNA damage in p53 null human U937 cells assessed as increase in gammaH2AX expression level by measuring ratio of gammaH2AX to beta-actin level at 2 uM after 24 hrs by Western blot analysis relative to control; type: functional; in short: as §1
[16] = system: U-937; assay: Induction of apoptosis in p53 null human U937 cells at 2 uM preincubated with NAC for 3 hrs followed by compound addition measured after 24 hrs by annexin V-FITC/PI staining based flow cytometry; type: functional, cell-based
In short: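 U937 cells preincubated 3 h with 3 mM NAC or vehicle and washed with PBS to remove excess NAC. Then drug alone or with SAHA for 24 h. Apoptosis scored as % Annexin V+ by Annexin V-FITC/PI flow cytometry; vehicle DMSO < 0.1% v/v.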

[17] = system: U-937; assay: Induction of DNA damage in p53 null human U937 cells at 2 uM after 20 hrs by SYBR gold staining based alkaline comet assay; type: functional, cell-based
In short: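 U937 cells treated 20 h with SAHA and PL alone or combined (16 h for hybrids). Alkaline single-cell gel electrophoresis, SYBR Gold staining, microscopy. Median % DNA in tail from 4 replicate gels ± s.e.m.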

[18] = system: HL-60; assay: Antiproliferative activity against Ara-C resistant human HL60 cells after 72 hrs by MTT assay; type: functional, cell-based; details: HL-60, 72 h
[19] = Antiproliferative activity against human CMY cells after 72 hrs by MTT assay; type: functional, cell-based

SMILES	IC50 [1] [µM]	Activity [2] [%]	inhibition [3]	Ratio [4]	Ratio [5]	IC50 [6] [µM]	Ratio [7]	IC50 [8] [µM]	IC50 [9] [µM]	Activity [10]	IC50 [11] [µM]	IC50 [12] [µM]	IC50 [13] [µM]	IC50 [14] [µM]	Ratio [15]	Activity [16]	Activity [17]	IC50 [18] [µM]	IC50 [19] [µM]
COc1cc(/C=C/C(=O)N2CCC=CC2=O)cc(OC)c1OC [PIPLARTINE]	1.91	53.6	inactive	1	1	3.1	1	1.78	2.17	Non-Toxic	1.87	1.44	1.84	2.81	1	inactive	inactive	2.25	1.62
COc1cc(/C=C/C(=O)N2CCC=CC2=O)cc(OC)c1OCCCCCCC(=O)NO	0.215		Active	0.7	1.8	0.385	0.6	0.357	0.498	Non-Toxic	0.615	0.23	0.454	0.256	4.5	inactive	Active	0.692	0.185
